{"source": "ChEMBL document CHEMBL1156924", "about": "“Structure-activity relationships of diphenylpiperazine N-type calcium channel inhibitors” (Bioorg Med Chem Lett, 2010)", "key": {"[1]": {"biological_target": "N-type calcium channel alpha-1b/alpha2delta-1/beta-1b (Homo sapiens, UniProt Q00975)", "sequence (Q00975 whole entry)": "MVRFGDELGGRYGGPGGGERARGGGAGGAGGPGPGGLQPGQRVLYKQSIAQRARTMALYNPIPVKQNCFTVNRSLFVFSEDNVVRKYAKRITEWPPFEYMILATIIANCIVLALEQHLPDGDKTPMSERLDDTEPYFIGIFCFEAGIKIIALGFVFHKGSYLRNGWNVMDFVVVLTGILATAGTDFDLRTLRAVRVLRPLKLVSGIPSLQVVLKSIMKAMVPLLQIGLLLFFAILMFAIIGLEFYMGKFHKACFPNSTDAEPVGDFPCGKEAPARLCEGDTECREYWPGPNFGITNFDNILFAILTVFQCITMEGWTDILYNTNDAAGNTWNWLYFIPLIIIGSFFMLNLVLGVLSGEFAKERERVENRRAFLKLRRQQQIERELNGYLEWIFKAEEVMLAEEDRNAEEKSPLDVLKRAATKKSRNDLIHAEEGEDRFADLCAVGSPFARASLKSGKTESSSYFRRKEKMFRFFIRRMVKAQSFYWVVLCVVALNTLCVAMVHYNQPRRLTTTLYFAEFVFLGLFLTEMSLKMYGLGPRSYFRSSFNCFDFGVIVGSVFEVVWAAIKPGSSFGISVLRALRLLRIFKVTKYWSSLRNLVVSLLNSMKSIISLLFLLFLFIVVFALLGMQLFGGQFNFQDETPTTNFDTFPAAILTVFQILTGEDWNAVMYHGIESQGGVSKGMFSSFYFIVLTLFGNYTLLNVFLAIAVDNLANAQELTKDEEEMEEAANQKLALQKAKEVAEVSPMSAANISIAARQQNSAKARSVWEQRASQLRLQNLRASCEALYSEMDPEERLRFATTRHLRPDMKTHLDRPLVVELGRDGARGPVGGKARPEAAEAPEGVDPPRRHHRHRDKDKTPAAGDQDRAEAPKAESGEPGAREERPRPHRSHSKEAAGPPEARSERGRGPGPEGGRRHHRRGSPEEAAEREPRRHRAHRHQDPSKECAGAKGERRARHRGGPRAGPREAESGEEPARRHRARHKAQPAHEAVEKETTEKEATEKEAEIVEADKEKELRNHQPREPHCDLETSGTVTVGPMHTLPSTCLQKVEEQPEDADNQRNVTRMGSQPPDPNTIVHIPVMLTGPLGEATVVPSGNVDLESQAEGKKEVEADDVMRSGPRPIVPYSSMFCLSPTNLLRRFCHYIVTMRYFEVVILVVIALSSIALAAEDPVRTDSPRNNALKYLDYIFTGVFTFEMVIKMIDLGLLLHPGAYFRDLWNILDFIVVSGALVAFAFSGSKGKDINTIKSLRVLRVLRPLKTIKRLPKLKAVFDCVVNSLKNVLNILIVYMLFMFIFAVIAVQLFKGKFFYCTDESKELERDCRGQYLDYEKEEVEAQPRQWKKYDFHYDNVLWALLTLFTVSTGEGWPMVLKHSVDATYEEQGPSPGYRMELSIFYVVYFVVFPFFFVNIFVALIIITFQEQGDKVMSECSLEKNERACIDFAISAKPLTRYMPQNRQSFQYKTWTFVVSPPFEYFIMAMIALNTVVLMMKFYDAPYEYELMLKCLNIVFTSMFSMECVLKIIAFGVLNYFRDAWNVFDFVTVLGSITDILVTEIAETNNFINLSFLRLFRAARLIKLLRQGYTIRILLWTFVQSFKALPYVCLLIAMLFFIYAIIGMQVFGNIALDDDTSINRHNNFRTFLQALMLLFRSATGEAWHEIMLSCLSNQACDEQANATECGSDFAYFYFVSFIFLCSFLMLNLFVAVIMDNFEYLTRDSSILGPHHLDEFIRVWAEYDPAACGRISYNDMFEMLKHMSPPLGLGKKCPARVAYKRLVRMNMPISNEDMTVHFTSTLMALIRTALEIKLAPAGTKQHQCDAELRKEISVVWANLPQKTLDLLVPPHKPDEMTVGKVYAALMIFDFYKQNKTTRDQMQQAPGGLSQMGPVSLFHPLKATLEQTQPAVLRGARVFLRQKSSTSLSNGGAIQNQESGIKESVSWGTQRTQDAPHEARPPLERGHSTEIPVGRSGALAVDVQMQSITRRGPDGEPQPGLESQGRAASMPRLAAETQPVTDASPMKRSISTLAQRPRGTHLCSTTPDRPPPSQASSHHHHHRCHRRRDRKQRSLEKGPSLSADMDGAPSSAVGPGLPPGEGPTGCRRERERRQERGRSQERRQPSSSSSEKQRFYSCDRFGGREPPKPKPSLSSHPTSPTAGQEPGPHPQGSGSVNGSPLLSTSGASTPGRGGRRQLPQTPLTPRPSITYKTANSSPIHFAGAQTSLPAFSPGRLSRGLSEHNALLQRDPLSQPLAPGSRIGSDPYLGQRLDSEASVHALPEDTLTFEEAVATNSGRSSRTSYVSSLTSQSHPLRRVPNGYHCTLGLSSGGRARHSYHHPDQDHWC", "sequence (P54289 25-956 partner limits assumed)": "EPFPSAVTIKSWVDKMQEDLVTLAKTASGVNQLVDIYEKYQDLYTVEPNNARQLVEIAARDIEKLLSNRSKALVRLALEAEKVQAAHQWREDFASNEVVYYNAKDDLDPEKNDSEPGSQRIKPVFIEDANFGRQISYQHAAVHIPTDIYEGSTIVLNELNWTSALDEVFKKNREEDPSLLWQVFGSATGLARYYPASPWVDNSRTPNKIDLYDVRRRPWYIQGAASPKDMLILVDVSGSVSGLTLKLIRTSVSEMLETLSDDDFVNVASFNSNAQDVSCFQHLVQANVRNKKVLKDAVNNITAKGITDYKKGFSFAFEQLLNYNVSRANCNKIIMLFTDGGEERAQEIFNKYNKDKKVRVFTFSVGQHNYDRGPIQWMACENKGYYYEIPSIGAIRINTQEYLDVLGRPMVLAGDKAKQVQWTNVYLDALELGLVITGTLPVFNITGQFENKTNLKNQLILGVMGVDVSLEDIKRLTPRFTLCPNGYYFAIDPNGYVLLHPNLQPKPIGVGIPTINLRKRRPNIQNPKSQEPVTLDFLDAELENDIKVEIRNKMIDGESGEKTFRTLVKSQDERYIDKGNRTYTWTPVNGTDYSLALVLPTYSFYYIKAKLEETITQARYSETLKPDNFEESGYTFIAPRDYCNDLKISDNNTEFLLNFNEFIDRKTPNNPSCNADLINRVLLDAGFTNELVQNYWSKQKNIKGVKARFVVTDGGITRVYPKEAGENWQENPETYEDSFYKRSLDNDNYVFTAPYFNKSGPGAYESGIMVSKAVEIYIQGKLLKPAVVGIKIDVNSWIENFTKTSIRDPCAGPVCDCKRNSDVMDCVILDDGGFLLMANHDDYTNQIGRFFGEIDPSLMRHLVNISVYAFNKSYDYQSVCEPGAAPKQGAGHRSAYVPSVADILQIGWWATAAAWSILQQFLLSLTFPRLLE", "sequence (P54289 957-1103 partner limits assumed)": "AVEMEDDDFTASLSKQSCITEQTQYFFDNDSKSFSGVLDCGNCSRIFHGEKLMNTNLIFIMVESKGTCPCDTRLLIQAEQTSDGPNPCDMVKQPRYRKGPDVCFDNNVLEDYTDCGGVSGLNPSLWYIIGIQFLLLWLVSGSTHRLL", "sequence (Q02641 whole entry partner)": "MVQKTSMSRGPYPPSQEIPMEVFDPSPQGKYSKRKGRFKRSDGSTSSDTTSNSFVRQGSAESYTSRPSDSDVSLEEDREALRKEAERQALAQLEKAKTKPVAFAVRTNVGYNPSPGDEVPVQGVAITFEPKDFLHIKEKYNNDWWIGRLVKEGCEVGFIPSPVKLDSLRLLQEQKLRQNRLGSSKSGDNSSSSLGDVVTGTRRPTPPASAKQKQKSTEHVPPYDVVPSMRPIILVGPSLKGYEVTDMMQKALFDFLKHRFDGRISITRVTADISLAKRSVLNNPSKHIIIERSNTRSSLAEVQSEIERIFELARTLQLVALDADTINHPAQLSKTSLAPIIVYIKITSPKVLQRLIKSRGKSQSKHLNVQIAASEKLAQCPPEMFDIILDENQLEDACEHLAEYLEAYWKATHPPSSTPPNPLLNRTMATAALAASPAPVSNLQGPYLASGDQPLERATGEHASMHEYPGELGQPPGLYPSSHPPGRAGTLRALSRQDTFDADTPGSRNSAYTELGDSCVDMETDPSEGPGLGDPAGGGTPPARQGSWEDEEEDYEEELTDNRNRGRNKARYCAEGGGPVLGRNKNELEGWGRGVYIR", "assay": "Inhibition of N type calcium channel alpha-1b/alpha-2-delta-1/beta-1b expressed in HEK293 cells at holding potential of -100 mV by whole-cell patch clamp method", "format": "cell-based"}, "[2]": {"biological_target": "T1, Voltage-dependent L-type calcium channel alpha1C/alpha2delta/beta1b (Homo sapiens, UniProt Q13936)", "assay": "Inhibition of L type calcium channel alpha-1c/alpha-2-delta-1/beta-1b expressed in HEK293 cells in presence of -100 mV holding potential by whole-cell patch clamp method", "format": "cell-based", "how_it_was_run": "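Manual whole-cell patch clamp in HEK cells transiently expressing rat CaV2.2 (N-type) or CaV1.2 (L-type) with α2δ-1 and β1b. Barium currents (5 mM BaCl2 external, pH 7.2; Cs-methanesulfonate internal) were stepped from −100 mV to +10 mV, using 3–5 cells per compound. Estimated IC50 = [D]/((1/fr) − 1), calculated from a single concentration assuming 1:1 binding.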"}, "[3]": {"biological_target": "T1, Voltage-dependent L-type calcium channel alpha1C/alpha2delta/beta1b", "assay": "Inhibition of L-type calcium channel alpha-1c/alpha-2-delta-1/beta-1b expressed in HEK293 cells by FLIPR method", "format": "cell-based", "how_it_was_run": "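HEK cells stably co-expressing CaV1.2 and Kir2.3 were loaded with Fluo-4 (45 min, 29 °C) and held in 30 mM KCl buffer (pH 7.4), giving a partially inactivated state. Calcium entry was evoked with 130 mM KCl stimulation buffer and fluorescence read for 3 min. An 8-point concentration series (0.003–10) was fitted with a logistic function.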"}, "[4]": {"assay": "Aqueous solubility at pH 7.4", "format": "physicochemical", "how_it_was_run": "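Thermodynamic equilibrium solubility following the OECD water solubility method. Quantification was by LC/MS/MS, interpolating saturation solubility from a regression calibration curve of standards.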"}, "Rattus norvegicus [5]": {"system": "Rattus norvegicus", "assay": "Analgesic activity in Sprague-Dawley rat assessed as inhibition of spinal nerve injury-induced mechanical allodynia at 30 mg/kg, po after 60-90 mins", "format": "functional", "set-up": "scale not given: the % may be the effect or the level left", "how_it_was_run": "(§1)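 Chung spinal nerve ligation model in male Sprague-Dawley rats (200–300 g), operated under halothane. Dosing was a single 30 mg/kg oral dose in propylene glycol (3 ml/kg), n = 5–7, given after baseline testing. Mechanical allodynia was measured as von Frey paw-withdrawal threshold and thermal hyperalgesia by paw withdrawal. Testing ran at 30 min intervals to 120 min, and the value reported is maximum % activity.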"}, "Rattus norvegicus [6]": {"system": "Rattus norvegicus", "assay": "Analgesic activity in Sprague-Dawley rat assessed as inhibition of spinal nerve injury-induced thermal hyperalgesia at 30 mg/kg, po after 60-90 mins", "format": "functional", "set-up": "scale not given: the % may be the effect or the level left", "how_it_was_run": "as §1"}, "[7]": {"assay": "Cmax at Sprague-Dawley rat at 2 mg/kg, iv", "format": "ADME, organism-based", "set-up": "dose 2 mg/kg, route intravenous", "details": "in vivo"}, "[8]": {"assay": "AUC (0 to 24 hrs) at Sprague-Dawley rat at 2 mg/kg, iv", "format": "ADME, organism-based", "set-up": "time < 24 hr, dose 2 mg/kg, route intravenous", "details": "plasma"}, "[9]": {"assay": "Half life at Sprague-Dawley rat at 2 mg/kg, iv", "format": "ADME, organism-based", "set-up": "dose 2 mg/kg, route intravenous", "details": "in vivo"}, "[10]": {"assay": "Cmax at Sprague-Dawley rat at 10 mg/kg, po", "format": "ADME, organism-based", "set-up": "dose 10 mg/kg, route oral", "details": "in vivo", "how_it_was_run": "(§2)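 Rat plasma PK after a single 10 mg/kg oral dose, with a 2 mg/kg intravenous arm used for comparison. Results are means of 2–3 animals. […] Cmax is the highest observed plasma level and Tmax the time at which it occurs. t1/2 is the terminal elimination half-life.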"}, "[11]": {"assay": "Tmax at Sprague-Dawley rat at 10 mg/kg, po", "format": "ADME, organism-based", "set-up": "dose 10 mg/kg, route oral", "details": "in vivo", "how_it_was_run": "as §2"}, "[12]": {"assay": "AUC (0 to 24 hrs) at Sprague-Dawley rat at 10 mg/kg, po", "format": "ADME, organism-based", "set-up": "time < 24 hr, dose 10 mg/kg, route oral", "details": "plasma", "how_it_was_run": "as §2"}, "[13]": {"assay": "Half life at Sprague-Dawley rat at 10 mg/kg, po", "format": "ADME, organism-based", "set-up": "dose 10 mg/kg, route oral", "details": "in vivo", "how_it_was_run": "as §2"}, "[14]": {"assay": "Oral bioavailability at Sprague-Dawley rat at 10 mg/kg", "format": "ADME, organism-based", "details": "in vivo", "how_it_was_run": "as §2"}}, "data": [{"smiles": "O=C(NC(c1ccccc1)c1ccccc1)N1CCN(C(c2ccccc2)c2ccccc2)CC1", "values": [{"measurement": "IC50", "setting": "[1]", "result": 0.15, "unit": "µM"}, {"measurement": "IC50", "setting": "[2]", "result": 1.84, "unit": "µM"}, {"measurement": "IC50", "setting": "[3]", "result": 3.5, "unit": "µM"}, {"measurement": "solubility", "setting": "[4]", "result": 0.38, "unit": "µg/mL"}, {"measurement": "Activity", "setting": "Rattus norvegicus [5]", "result": 80.9, "unit": "%"}, {"measurement": "Activity", "setting": "Rattus norvegicus [6]", "result": 97.9, "unit": "%"}, {"measurement": "Cmax", "setting": "[7]", "result": 2930, "unit": "nM"}, {"measurement": "AUC(0-t) at 24 h", "setting": "[8]", "result": 2.5, "unit": "µM·h"}, {"measurement": "half-life", "setting": "[9]", "result": 11, "unit": "h"}, {"measurement": "Cmax", "setting": "[10]", "result": 292, "unit": "nM"}, {"measurement": "Tmax", "setting": "[11]", "result": 2, "unit": "h"}, {"measurement": "AUC(0-t) at 24 h", "setting": "[12]", "result": 2.79, "unit": "µM·h"}, {"measurement": "half-life", "setting": "[13]", "result": 6, "unit": "h"}, {"measurement": "bioavailability", "setting": "[14]", "result": 22, "unit": "%"}]}]}
